Results as given in ChEMBL document CHEMBL4715682, “Potent trifluoromethoxy, trifluoromethylsulfonyl, trifluoromethylthio and pentafluorosulfanyl containing (1,3,4-oxadiazol-2-yl)benzamides against drug-resistant Gram-positive bacteria” (RSC Med Chem, 2020).
≈ marks a conversion by molar mass, not a printed value. Calls of active or inactive are those of the source. No cut-off for these calls is given here.

What was measured:
Assay type in all cases: functional
[1] = test system: Staphylococcus aureus; assay: Antibacterial activity against Staphylococcus aureus ATCC 25923 assessed as inhibition of visible bacterial growth incubated for 18 to 20 hrs by CLSI method; details: time 18-20 hrs
Method in brief: (§1)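 CLSI broth microdilution. Strains grown aerobically overnight on tryptic soy agar at 37 °C, adjusted to 0.5 McFarland and diluted in cation-adjusted Mueller–Hinton broth to about 5×10^5 CFU/mL. Compounds and control drugs serially diluted across the plate. Incubated aerobically at 37 °C for 18-20 h. MIC is the lowest concentration with no visible growth.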

[2] = test system: Staphylococcus aureus; assay: Antibacterial activity against methicillin-resistant Staphylococcus aureus ATCC 33592 assessed as inhibition of visible bacterial growth incubated for 18 to 20 hrs by CLSI method; details: time 18-20 hrs; method in brief: as §1
[3] = test system: Staphylococcus aureus; assay: Antibacterial activity against methicillin-sensitive Staphylococcus aureus ATCC 6538 assessed as inhibition of visible bacterial growth incubated for 18 to 20 hrs by CLSI method; details: time 18-20 hrs; method in brief: as §1
[4] = test system: Staphylococcus aureus; assay: Antibacterial activity against methicillin-sensitive Staphylococcus aureus NRS 107 assessed as inhibition of visible bacterial growth incubated for 18 to 20 hrs by CLSI method; details: time 18-20 hrs; method in brief: as §1
[5] = test system: Staphylococcus aureus; assay: Antibacterial activity against methicillin-resistant Staphylococcus aureus NRS 119 assessed as inhibition of visible bacterial growth incubated for 18 to 20 hrs by CLSI method; details: time 18-20 hrs; method in brief: as §1
[6] = test system: Staphylococcus aureus; assay: Antibacterial activity against methicillin-resistant Staphylococcus aureus NRS382 assessed as inhibition of visible bacterial growth incubated for 18 to 20 hrs by CLSI method; details: time 18-20 hrs; method in brief: as §1
[7] = test system: Staphylococcus aureus; assay: Antibacterial activity against methicillin-resistant Staphylococcus aureus NRS383 assessed as inhibition of visible bacterial growth incubated for 18 to 20 hrs by CLSI method; details: time 18-20 hrs; method in brief: as §1
[8] = test system: Staphylococcus aureus; assay: Antibacterial activity against methicillin-resistant Staphylococcus aureus NRS384 assessed as inhibition of visible bacterial growth incubated for 18 to 20 hrs by CLSI method; details: time 18-20 hrs; method in brief: as §1
[9] = test system: Staphylococcus aureus; assay: Antibacterial activity against methicillin-resistant Staphylococcus aureus NRS123 assessed as inhibition of visible bacterial growth incubated for 18 to 20 hrs by CLSI method; details: time 18-20 hrs; method in brief: as §1
[10] = test system: Staphylococcus aureus; assay: Antibacterial activity against methicillin-resistant Staphylococcus aureus NRS385 assessed as inhibition of visible bacterial growth incubated for 18 to 20 hrs by CLSI method; details: time 18-20 hrs; method in brief: as §1
[11] = test system: Staphylococcus aureus; assay: Antibacterial activity against methicillin-resistant Staphylococcus aureus NRS386 assessed as inhibition of visible bacterial growth incubated for 18 to 20 hrs by CLSI method; details: time 18-20 hrs; method in brief: as §1
[12] = test system: Staphylococcus aureus; assay: Antibacterial activity against methicillin-resistant Staphylococcus aureus NRS387 assessed as inhibition of visible bacterial growth incubated for 18 to 20 hrs by CLSI method; details: time 18-20 hrs; method in brief: as §1
[13] = test system: Staphylococcus aureus; assay: Antibacterial activity against vancomycin-resistant Staphylococcus aureus 10 assessed as inhibition of visible bacterial growth incubated for 18 to 20 hrs by CLSI method; details: time 18-20 hrs; method in brief: as §1
[14] = test system: Staphylococcus aureus; assay: Antibacterial activity against vancomycin-resistant Staphylococcus aureus 12 assessed as inhibition of visible bacterial growth incubated for 18 to 20 hrs by CLSI method; details: time 18-20 hrs; method in brief: as §1
[15] = test system: Staphylococcus epidermidis; assay: Antibacterial activity against Staphylococcus epidermidis NRS101 assessed as inhibition of visible bacterial growth incubated for 18 to 20 hrs by CLSI method; details: time 18-20 hrs
Method in brief: (§2)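 Broth microdilution per CLSI. Strains grown aerobically overnight on TSA at 37 °C, suspended to 0.5 McFarland, diluted in CAMHB to about 5×10^5 CFU/mL. Agents serially diluted across plate; aerobic incubation 37 °C for 18-20 h. MIC = lowest concentration completely preventing visible growth.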

[16] = test system: Listeria monocytogenes; assay: Antibacterial activity against Listeria monocytogenes ATCC 19111 assessed as inhibition of visible bacterial growth incubated for 18 to 20 hrs by CLSI method; details: time 18-20 hrs; method in brief: as §2
[17] = test system: Staphylococcus aureus; assay: Bactericidal activity against methicillin-resistant Staphylococcus aureus ATCC 33592 assessed as reduction in bacterial growth incubated for 18 hrs by CLSI method
[18] = test system: Staphylococcus aureus; assay: Antibacterial activity against methicillin-resistant Staphylococcus aureus ATCC 33592 assessed as reduction in bacterial count at 3 x MIC incubated upto 24 hrs by time kill analysis; details: time hrs <=24
Method in brief: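 Time-kill assay. […] Samples taken at 0, 2, 4, 8, 12 and 24 h, serially diluted in PBS and plated on tryptic soy agar. Viable CFU/mL counted after 18-20 h at 37 °C.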

[19] = test system: Staphylococcus aureus; assay: Antibacterial activity against methicillin-resistant Staphylococcus aureus NRS484 assessed as inhibition of visible bacterial growth incubated for 18 to 20 hrs by CLSI method; details: time 18-20 hrs; method in brief: as §1
[20] = test system: Streptococcus pneumoniae; assay: Antibacterial activity against cephalosporin-resistant Streptococcus pneumoniae ATCC 51916 assessed as inhibition of visible bacterial growth incubated for 18 to 20 hrs by CLSI method; details: time 18-20 hrs; method in brief: as §1
[21] = test system: Streptococcus pneumoniae; assay: Antibacterial activity against […] Streptococcus pneumoniae ATCC 700677 assessed as inhibition of visible bacterial growth incubated for 18 to 20 hrs by CLSI method; details: time 18-20 hrs; method in brief: as §1
[22] = test system: Enterococcus faecalis; assay: Antibacterial activity against vancomycin- resistant Enterococcus faecalis ATCC 51299 assessed as inhibition of visible bacterial growth incubated for 18 to 20 hrs by CLSI method; details: time 18-20 hrs; method in brief: as §1
[23] = test system: Enterococcus faecalis; assay: Antibacterial activity against vancomycin- resistant Enterococcus faecalis ATCC 700221 assessed as inhibition of visible bacterial growth incubated for 18 to 20 hrs by CLSI method; details: time 18-20 hrs; method in brief: as §1
[24] = test system: Staphylococcus aureus; assay: Antibacterial activity against methicillin-resistant Staphylococcus aureus USA400 infected in mouse J774 cells assessed as log reduction in intracellular growth at 8 ug/ml incubated for 18 to 22 hrs; details: dose 8.0 µg/ml, time 18-22 hrs
Method in brief: (§3)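 J774 murine macrophages grown in DMEM with 10% FBS at 37 °C, 5% CO2. Cells infected with MRSA USA400 at MOI about 10:1 for 1 h, then washed with gentamicin to remove extracellular bacteria. Agents added at 8 or 16 μg/mL in triplicate, with DMSO vehicle control, for 24 h. Cells lysed with 0.1% Triton-X, lysates plated on tryptic soy agar, and CFU counted after 18-22 h at 37 °C. Analysed by two-way ANOVA with Dunnett's test.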

[25] = test system: Staphylococcus aureus; assay: Antibacterial activity against methicillin-resistant Staphylococcus aureus USA400 infected in mouse J774 cells assessed as log reduction in intracellular growth at 16 ug/ml incubated for 18 to 22 hrs; details: dose 16.0 µg/ml, time 18-22 hrs; method in brief: as §3

SMILES: O=C(Nc1nnc(-c2cccs2)o1)c1ccc(C(F)(F)F)cc1
- MIC [1]: 2 µg/mL (≈ 5.89 µM)
- MIC [2]: 2 µg/mL (≈ 5.89 µM)

SMILES: O=C(Nc1nnc(-c2cccs2)o1)c1ccc(SC(F)F)cc1
- MIC [1]: 4 µg/mL (≈ 11.3 µM)
- MIC [2]: 4 µg/mL (≈ 11.3 µM)

SMILES: CSc1ccc(C(=O)Nc2nnc(-c3cccs3)o2)cc1
- MIC [1]: 4 µg/mL (≈ 12.6 µM)
- MIC [2]: 4 µg/mL (≈ 12.6 µM)

SMILES: O=C(Nc1nnc(-c2cccs2)o1)c1ccc(C(F)(F)F)s1
- MIC [1]: 4 µg/mL (≈ 11.6 µM)
- MIC [2]: 2 µg/mL (≈ 5.79 µM)

SMILES: CC(=O)NC[C@H]1CN(c2ccc(N3CCOCC3)c(F)c2)C(=O)O1 [LINEZOLID]
- MIC [3]: 0.5 µg/mL (≈ 1.48 µM)
- MIC [4]: 0.5 µg/mL (≈ 1.48 µM)
- MIC [5]: > 64 µg/mL
- MIC [6]: 1 µg/mL (≈ 2.96 µM)
- MIC [7]: 1 µg/mL (≈ 2.96 µM)
- MIC [8]: 1 µg/mL (≈ 2.96 µM)
- MIC [9]: 1 µg/mL (≈ 2.96 µM)
- MIC [10]: 1 µg/mL (≈ 2.96 µM)
- MIC [11]: 1 µg/mL (≈ 2.96 µM)
- MIC [12]: 1 µg/mL (≈ 2.96 µM)
- MIC [13]: > 64 µg/mL
- MIC [14]: > 64 µg/mL
- MIC [15]: 1 µg/mL (≈ 2.96 µM)
- MIC [16]: 0.5 µg/mL (≈ 1.48 µM)
- MBC [17]: > 128 µg/mL
- Activity [18]: 1.7 log10CFU/ml

SMILES: O=C(Nc1nnc(-c2cccs2)o1)c1ccc([N+](=O)[O-])cc1
- MIC [1]: 4 µg/mL (≈ 12.6 µM)
- MIC [2]: 8 µg/mL (≈ 25.3 µM)

SMILES: CN[C@H](CC(C)C)C(=O)N[C@H]1C(=O)N[C@@H](CC(N)=O)C(=O)N[C@H]2C(=O)N[C@H]3C(=O)N[C@H](C(=O)N[C@H](C(=O)O)c4cc(O)cc(O)c4-c4cc3ccc4O)[C@H](O)c3ccc(c(Cl)c3)Oc3cc2cc(c3O[C@@H]2O[C@H](CO)[C@@H](O)[C@H](O)[C@H]2O[C@H]2C[C@](C)(N)[C@H](O)[C@H](C)O2)Oc2ccc(cc2Cl)[C@H]1O [VANCOMYCIN]
- MIC [19]: > 2 µg/mL
- MIC [20]: 0.5 µg/mL (≈ 0.345 µM)
- MIC [21]: 1 µg/mL (≈ 0.69 µM)
- MIC [22]: 32 µg/mL (≈ 22.1 µM)
- MIC [23]: > 64 µg/mL
- MIC [16]: 0.5 µg/mL (≈ 0.345 µM)
- MBC [17]: 1 µg/mL (≈ 0.69 µM)
- Activity [24]: inactive
- Activity [25]: inactive

SMILES: O=C(Nc1nnc(-c2cccs2)o1)c1ccc(F)cc1
- MIC [1]: 32 µg/mL (≈ 111 µM)
- MIC [2]: 32 µg/mL (≈ 111 µM)

SMILES: O=C(Nc1nnc(-c2cccs2)o1)c1ccc(C(F)(F)F)cn1
- MIC [1]: 64 µg/mL (≈ 188 µM)
- MIC [2]: 32 µg/mL (≈ 94 µM)

SMILES: O=C(Nc1nnc(-c2cccs2)o1)c1ccc(OC(F)F)cc1
- MIC [1]: 32 µg/mL (≈ 94.9 µM)
- MIC [2]: 32 µg/mL (≈ 94.9 µM)

SMILES: O=C(Nc1nnc(-c2cccs2)o1)c1cc(C(F)(F)F)n[nH]1
- MIC [1]: > 64 µg/mL
- MIC [2]: > 64 µg/mL

SMILES: O=C(Nc1nnc(-c2cccs2)o1)c1cccc(C(F)(F)F)n1
- MIC [1]: 16 µg/mL (≈ 47 µM)
- MIC [2]: 16 µg/mL (≈ 47 µM)
